The subject of assay [1] is Trypanosoma brucei brucei. The experiment in a line: In vitro inhibitory concentration against blood stream Trypanosoma brucei brucei AT1 knockout mutant with a non functional P2 transporter incubated for 72 h at 37 degree C. Type of assay: organism-based. The gist of the method:
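Bloodstream T. b. brucei trypomastigotes, wild type or P2 transporter knockout (TbAT1-/-), were tested side by side. Viability was read by Alamar Blue fluorescence and IC50 values were determined.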

Assay [2] concerns Mus musculus. The experiment in a line: In vivo antitrypanosomal activity at a dose of 4*20 mg/kg, i.p., in mice infected with Trypanosoma brucei brucei STIB 795 strain, measured as survival days (control 7 days). The class given is functional.
The test system of assay [3] is Mus musculus. The experiment in a line: In vivo antitrypanosomal activity at a dose of 4*20 mg/kg, i.p., in mice infected with Trypanosoma brucei brucei STIB 795 strain; 0/4. The class given is functional.
For assay [4], the system named is Trypanosoma cruzi. The experiment in a line: In vivo activity at a dose of 50 mg/kg, i.p., for 5 doses in mice infected with Trypanosoma cruzi, measured as survival days (control 13 days). Particulars: route intraperitoneal.
Assay [5] has as its system L6. The experiment in a line: Concentration causing cytotoxicity to 50% of L-6 rat skeletal myoblasts. The class given is functional, cell-based. The essentials:
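L-6 rat skeletal myoblasts run in the same Alamar Blue assay as the trypanosome screen. Serial dilutions spanning 90 to 0.123 μg/mL, 72 h at 37 °C under 5% CO2, then Alamar Blue for a further 2–4 h. Fluorescence read at ex 536/em 588 nm and expressed as % of control to give IC50.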

For assay [6], the system named is Trypanosoma cruzi. The experiment in a line: In vivo percent inhibition of compound at a dose of 50 mg/kg, i.p., for 5 doses in mice infected with Trypanosoma cruzi. As to conditions: ip.
Assay [7] has as its system Trypanosoma brucei brucei. The experiment in a line: In vitro inhibitory concentration against blood stream Trypanosoma brucei brucei AT1 wild type incubated for 72 h at 37 degree C. Type of assay: functional, organism-based. The essentials:
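Wild-type T. b. brucei trypomastigotes, tested alongside the P2 knockout (TbAT1-/-). Alamar Blue viability assay used to derive IC50 values.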

Assay [8] concerns Leishmania donovani. The experiment in a line: Inhibitory concentration in vitro against intracellular amastigotes of Leishmania donovani in mouse peritoneal macrophages incubated for 96 hr at […]; tox is toxic to macrophages.
Assay [9] has as its system Trypanosoma cruzi. The experiment in a line: In vitro inhibitory concentration against intracellular amastigotes of Trypanosoma cruzi in rat skeletal myoblasts incubated for 37 degree C for 4 days. The class given is functional, organism-based. As to conditions: 96 h. The essentials: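 L-6 myoblasts seeded at 2000 cells/well in RPMI 1640 with 10% FBS and 2 mM L-glutamine. After 24 h, 5000 T. cruzi Tulahuen C2C4 (LacZ) trypomastigotes added with serial drug dilution. Incubated 4 days at 37 °C in 5% CO2, then CPRG/Nonidet added.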

In assay [10] the test system is Trypanosoma brucei rhodesiense. The experiment in a line: Inhibitory concentration in vitro against blood stream Trypanosoma brucei rhodesiense incubated for 72 hr at 37 degree C. The class given is functional, organism-based. The essentials:
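T. b. rhodesiense STIB900 trypomastigotes, a 1982 human isolate from Tanzania, grown in minimum essential medium with 2-mercaptoethanol and 15% heat-inactivated horse serum. Drug dilutions 90 to 0.123 μg/mL, 72 h at 37 °C, 5% CO2.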

For assay [11], the system named is Trypanosoma brucei. The experiment in a line: Inhibitory concentration against wild-type (427) Trypanosoma brucei. The class given is functional, organism-based.
Assay [12] concerns Leishmania donovani. The experiment in a line: Inhibitory concentration in vitro against intracellular amastigotes of Leishmania donovani in mouse peritoneal macrophages incubated for 96 hr at 27 degree C.
The subject of assay [13] is Mus musculus. The experiment in a line: In vivo antitrypanosomal activity at a dose of 4*20 mg/kg, i.p., in mice infected with Trypanosoma brucei brucei STIB 795 strain; 4/4. Type of assay: functional.
The test system of assay [14] is Trypanosoma cruzi. The experiment in a line: In vivo activity at a dose of 50 mg/kg, i.p., for 5 doses in mice infected with Trypanosoma cruzi, measured as survival days (control 13 days). As to conditions: ip, 312 h.
In assay [15] the test system is Mus musculus. As to the kind of experiment: In vivo antitrypanosomal activity at a dose of 4*20 mg/kg, i.p., in mice infected with Trypanosoma brucei rhodesiense STIB 900 strain; 2/4. Type of assay: functional.
The subject of assay [16] is Trypanosoma cruzi. The experiment in a line: In vivo activity at a dose of 50 mg/kg, i.p., for 5 doses in mice infected with Trypanosoma cruzi, measured as survival days (control 13 days).
The subject of assay [17] is Mus musculus. As to the kind of experiment: In vivo antitrypanosomal activity at a dose of 4*20 mg/kg, i.p., in mice infected with Trypanosoma brucei rhodesiense STIB 900 strain, measured as survival days (control 7 days). Type of assay: functional.
Assay [18] relates to Trypanosoma brucei. As to the kind of experiment: Inhibitory concentration against RAD51-/- mutant Trypanosoma brucei.

Experimental findings from ChEMBL document CHEMBL1141164, “Design and synthesis of a series of melamine-based nitroheterocycles with activity against Trypanosomatid parasites” (J Med Chem, 2005) are described below.

Turning to `CN(C)c1nc(N)nc(N/N=C/c2ccc([N+](=O)[O-])o2)n1`, the IC50 was 3.09 µM in assay [1]; 110 µM in [5]; 5.36 µM in [7]; “Toxic” in assay [8]; 0.29 µM in [9]; 0.053 µM in assay [10]. The Survival in assay [2] stood at 18.3 days; in assay [4], 14 days. This compound also had a Cured/Infected in assay [3] of 0. The compound also yielded an inhibition in vivo at 50 mg/kg in assay [6] of 45%.
As to `CNc1nc(N)nc(N/N=C/c2ccc([N+](=O)[O-])o2)n1`, the IC50 in assay [11] was determined as 0.08 µM; in assay [11] (Trypanosoma brucei), 0.08 µM; in [1] it was 0.06 µM; in assay [12], 0.75 µM; in [18], 0.07 µM; in assay [5], 48.9 µM. Also, the IC50 in [7] is 0.13 µM; in assay [9] it was 0.39 µM; in [10], 0.018 µM. For the same compound, the Cured/Infected in assay [13] was determined as 4; in [15], 2. This compound came in with an inhibition in vivo at 50 mg/kg in assay [14] of 27.8%. Besides, the Survival in [2] is over 60 days; in assay [16] it was 13 days; in assay [17], over 38.5 days.
